# Shown are actives, neighbours in structure and some others; about 4.7% of the full set was active somewhere.
# RGS4 block: RGS4 inhibitors, primary screen, cell-based, HEK293 M3R inducible RGS4, calcium flux. Regulator of G-protein signaling 4 (Homo sapiens), P49798. Fluo-4 calcium flux; hits give high values; triggered by carbachol at its EC20. B-score at 10 µM. 310,000 tested, 0.45% active;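 active = B-score, a plate-corrected calcium signal, over three deviations above library mean, with baseline fluorescence within five deviations of library mean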;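 also: RGS4 expression induced by doxycycline in cells with stable M3 receptor; B-score is computed from the integrated fluorescence ratio over baseline after carbachol; higher B-score means a larger calcium signal and so more RGS4 inhibition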
# MrgX1 antag: antagonists of human MrgX1 receptor, primary screen, HEK293 cells, Fluo-4 calcium flux; Mas-related G-protein coupled receptor member X1 (Homo sapiens), Q96LB2; B-score at 10 µM; 310,000 tested, 1.3% active; BAM8-22 antagonism; hits give low values;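 active = calcium-response B-score plate-corrected more than 3 library SD below zero, starting fluorescence within 5 deviations, no agonist response on first addition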;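 also: peak minus trough fluorescence over baseline after final BAM8-22 challenge near maximal dose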
# MrgX1 allo act: positive allosteric modulators of MrgX1, primary screen, HEK293 cells, Fluo-4 calcium flux; B-score at 10 µM; FDSS; hits give high values; AID 588675, 2011; Mas-related G-protein coupled receptor member X1 (Homo sapiens), Q96LB2; 310,000 tested, 0.63% active;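 active = plate-corrected calcium response at least 3 library SD above typical, normal starting fluorescence, not activating the receptor alone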;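 also: compound read alongside a low EC10 to EC30 dose of BAM8-22 agonist; peak minus trough fluorescence over baseline measured at the second addition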
# MrgX1 ag: agonists of human MrgX1 receptor, primary screen, HEK293 cells, Fluo-4 calcium flux; B-score at 10 µM; Fluo-4 calcium fluorescence, agonist mode; hits give high values; AID 588627, 2011; 310,000 tested, 0.44% active;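 active = calcium response B-score plate-corrected fluorescence ratio at least 3 library SD, with starting fluorescence B-score inside 5 SD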
#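 times = overnight plating, then 30 min 37 °C plus 30 min room-temperature dye loading | assay system = stable human MrgX1 HEK293 cell line | input = fifteen thousand cells per well | signal = kinetic calcium dye fluorescence, Fluo-4 NW | dosing = compound delivered in addition one of three | read-out = B-scored fluorescence response ratio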
# RGS4 pot: RGS4 potentiators or activators, primary screen, cell-based, HEK293 M3R inducible RGS4, calcium flux; 310,000 tested, 0.92% active; carbachol calcium flux Fluo4; hits give low values; B-score at 10 µM; AID 463111, 2010;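 active = B-score of the integrated calcium signal more than 4 SD below the library mean, with starting fluorescence not abnormally high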;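 also: negative B-score means reduced calcium response which marks RGS4 activation or potentiation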
#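 Also added: carbachol at ECmax as muscarinic agonist stimulus; Assay system: HEK293 cells with stable M3R and inducible RGS4; Timing: overnight RGS4 induction, 30 min dye load 37 °C, 20 min compound RT; Measured by: Fluo4-AM (2 µM) calcium-flux fluorescence, kinetic read.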
# KCC2 mod: KCC2 cotransporter modulators, thallium flux, primary screen, cell-based, HEK293 KCC2, FluoZin-2 fluorescence, MLSMR; Solute carrier family 12 member 5 (Homo sapiens), Q9H2X9; KCC2 cells, thallium flux FluoZin-2 fluorescence; B-score of Tl+ flux slope (higher = more flux/activation; lower = inhibition) at 10 µM; 190,000 tested, 2.2% active; AID 1456, 2008;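 active = thallium flux slope and its plate-corrected score both differing from the plate sample mean at a set confidence after two filtering rounds, in either direction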;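 also: slope of fluorescence scaled to starting intensity during 10 to 20 s after thallium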
# Target sequence (Q9H2X9 whole entry, looked up): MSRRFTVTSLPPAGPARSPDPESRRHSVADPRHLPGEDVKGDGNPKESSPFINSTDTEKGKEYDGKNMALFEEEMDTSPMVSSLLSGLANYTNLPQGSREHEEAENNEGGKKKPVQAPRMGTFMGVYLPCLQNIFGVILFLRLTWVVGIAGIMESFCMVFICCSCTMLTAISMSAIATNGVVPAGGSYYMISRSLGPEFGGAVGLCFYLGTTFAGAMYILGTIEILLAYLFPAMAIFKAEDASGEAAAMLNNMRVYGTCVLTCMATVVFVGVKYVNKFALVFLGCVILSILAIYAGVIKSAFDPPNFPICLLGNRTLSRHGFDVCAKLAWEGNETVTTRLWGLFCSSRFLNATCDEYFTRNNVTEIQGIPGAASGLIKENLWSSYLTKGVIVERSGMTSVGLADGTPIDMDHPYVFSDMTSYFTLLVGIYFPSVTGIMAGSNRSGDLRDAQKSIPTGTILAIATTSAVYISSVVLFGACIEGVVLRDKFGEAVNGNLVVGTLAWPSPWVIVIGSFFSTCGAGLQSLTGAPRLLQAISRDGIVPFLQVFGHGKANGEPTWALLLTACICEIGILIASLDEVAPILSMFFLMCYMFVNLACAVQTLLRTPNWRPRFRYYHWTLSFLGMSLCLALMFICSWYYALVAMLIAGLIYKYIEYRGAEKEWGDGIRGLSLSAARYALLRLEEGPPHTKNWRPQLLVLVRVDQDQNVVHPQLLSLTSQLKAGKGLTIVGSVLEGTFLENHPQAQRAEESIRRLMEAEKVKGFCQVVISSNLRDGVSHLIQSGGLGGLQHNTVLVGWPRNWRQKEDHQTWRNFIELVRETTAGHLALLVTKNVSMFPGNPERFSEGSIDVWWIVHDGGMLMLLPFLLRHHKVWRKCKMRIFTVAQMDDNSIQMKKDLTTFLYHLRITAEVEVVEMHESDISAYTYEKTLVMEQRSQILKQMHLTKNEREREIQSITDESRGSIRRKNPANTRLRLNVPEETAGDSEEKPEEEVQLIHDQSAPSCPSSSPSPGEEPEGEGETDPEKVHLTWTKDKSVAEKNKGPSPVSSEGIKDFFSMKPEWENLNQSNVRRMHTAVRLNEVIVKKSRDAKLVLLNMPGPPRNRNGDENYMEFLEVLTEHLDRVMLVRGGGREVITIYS
# The depositor's hits bear a star; i = inactive; / = no result given.
SMILES,RGS4 block,MrgX1 antag,MrgX1 allo act,MrgX1 ag,RGS4 pot,KCC2 mod
CCCc1cc(=O)[nH]c2nnc(SCC(=O)Nc3cccc(NC(C)=O)c3)n12,i,i,i,i,i,/
Cc1nn(CC(=O)N2CCN(c3cccc(C(F)(F)F)c3)CC2)c(=O)c2cccn12,i,i,i,i,i,/
O=C(COC(=O)/C=C/c1ccccc1)NCC1CCCO1 (centres undefined),i,i,9.8*,i,i,0.27
COc1cc(/C=C(\C#N)c2nc3ccc(C)cc3[nH]2)c([N+](=O)[O-])cc1OC,i,i,i,i,i,/
C=CCC1(CC=C)CCCN1C(=O)C1CCC(=O)N(CCc2ccc(OC)cc2)C1 (centres undefined),i,i,i,i,i,/
COC(=O)[C@@]1(Cc2ccccc2)[C@H]2c3cc(C(=O)N4CCCC4)n(CCSCCO)c3C[C@H]2CN1C(=O)c1ccccc1,i,-5.2*,i,i,i,-0.85
CC1(C)CC2CC(C)(CN2/C=N/c2sc3c(c2C#N)CC(C)(C)NC3(C)C)C1 (centres undefined),i,-4.5*,i,i,i,0.018
COc1ccc2oc(=O)c(C(=O)NCc3ccc4c(c3)OCO4)cc2c1,i,-6.1*,i,i,i,0.78
Clc1ccc2c(c1)CCc1cccnc1C2=C1CCNCC1,i,i,i,i,-7.2*,-0.43
CC(C)N(C(=S)Nc1cccc(C(F)(F)F)c1)C(C)c1ccccn1 (centres undefined),i,-9.5*,i,i,i,-0.39
Cc1cc(OCC(=O)Nc2ccc(N3CCN(C(=O)c4ccco4)CC3)cc2)cc(C)c1Cl,i,i,i,i,i,/
COc1ccc(OC)c(N(CC(N)=O)S(=O)(=O)c2ccc(OC)c(OC)c2)c1,i,i,12*,i,i,0.24
O=S(=O)(c1cc(Cl)ccc1Cl)N1CC2CCCN2c2ccc(C(F)(F)F)cc21 (centres undefined),i,i,i,i,-7.1*,/
CCN(CC)CCCNc1ncnc2ccccc12,i,i,i,i,i,0.97
O=C(c1cccc(Cl)c1)C1CCCN(S(=O)(=O)c2ccccc2)C1 (centres undefined),i,i,i,i,i,/
COc1ccc(Nc2nc(N)c([N+](=O)[O-])c(NC3CCCCC3)n2)cc1,i,i,i,i,-9.4*,/
COc1cc(/C=C2\SC(N)=NC2=O)cc(Cl)c1O,i,i,i,30*,i,/
CC(C)n1nc(C(=O)Nc2cccc(S(=O)(=O)NCc3ccco3)c2)c2ccccc2c1=O,i,i,i,i,-7.2*,-1.1
OCC[C@H]1C[C@@H](O)[C@H](O)[C@@]2(OCc3ccccc32)O1,/,i,i,i,/,/
Cc1cc(/C=C2\SC(=S)N(Cc3ccco3)C2=O)c(C)n1-c1cccnc1,i,/,/,/,i,1.5
O=C(Cn1c(=O)oc2ccc(Cl)cc21)Nc1ccon1,i,i,i,i,i,/
COc1ccc(-c2nn(-c3ccccc3)cc2/C=N/NC(=O)c2ccc(Br)o2)cc1,i,i,i,i,-8.1*,1.7
CCN1CCN(c2ncc(C(=O)Nc3cc(Cl)c(OC)cc3OC)c3ccccc23)CC1,i,/,/,/,-7.3*,0.33
Cc1ccc(C2Oc3ccccc3C3=C2C(c2cccs2)n2ncnc2N3)cc1 (centres undefined),i,i,i,i,-7.3*,1
O=c1ccn(CCc2c[nH]c3ccccc23)c2c1CCCC2,i,i,i,i,i,-0.29
SMILES,RGS4 block,MrgX1 antag,MrgX1 allo act,MrgX1 ag,RGS4 pot,KCC2 mod
Cc1ccccc1COc1ccc(-c2nnn(CC(=O)O)n2)cc1,i,i,i,i,i,/
Cc1ccc(CNC(=O)Cc2ccc(-c3ccccc3)cc2)cc1,i,i,i,i,i,0.88
CCCOc1ccc(C(=O)NNC(=S)NC(=O)c2ccccc2[N+](=O)[O-])cc1,i,i,8.4*,i,i,/
Cc1ccccc1OCC(=O)Nc1ccc2c(c1)Cc1ccccc1-2,i,i,i,i,i,0.66
COc1ccccc1C1CC(c2c(-c3ccccc3)c3cc(Cl)ccc3[nH]c2=O)=NN1S(C)(=O)=O (centres undefined),/,i,i,i,/,0.28
COc1ccc(S(=O)(=O)N2CCCCC2)cc1NC(=O)CCNC(=O)c1ccc(Br)cc1,i,i,i,i,i,/
O=C(/C=C/c1cccs1)NC(=S)NNC(=O)Cc1cccs1,i,i,i,48*,i,1.8
N#C/C(=C\c1ccc(N2CCOCC2)o1)C(=O)Nc1ccc(O)cc1,i,i,i,i,i,i
CCn1nc([N+](=O)[O-])c(C(C#N)c2nc3cc(C(F)(F)F)ccc3s2)c(Cl)c1=O (centres undefined),i,i,i,i,i,-5.7*
O=C(NNC(=S)NC(=O)c1ccccc1)c1ccc(O)cc1,i,i,i,i,i,/
COc1ccccc1CN1CCC(CNS(=O)(=O)c2cc(-c3cc(C)no3)ccc2OC)CC1,i,i,i,i,-7.6*,/
COc1ccc(NC(=S)N/N=C2/CCCc3c(C)cc(C)cc32)cc1,i,i,i,i,i,-1.2
CC(/C=N/NC(=O)c1ccc2nc(C)[nH]c2c1)=C\c1ccccc1,i,i,6.7*,i,i,-0.17
Cc1cc(-c2n[nH]c(=S)n2/N=C/C=C/c2ccco2)n[nH]1,i,i,i,i,i,-0.97
COc1ccc(N(CC(=O)NCCSCc2ccccc2C)S(=O)(=O)c2ccccc2)cc1,i,i,i,i,-7.8*,/
Cc1ccc(S(=O)(=O)N2CCN(C(=O)c3ccco3)CC2)cc1C,i,i,i,i,i,/
Cc1nc(NCCc2ccc(F)cc2)c(C#N)c(C)c1[N+](=O)[O-],i,i,i,38*,i,1.2
CC(=O)c1c(N2CCN(Cc3ccccc3)CC2)[nH]c(-c2ccccc2)nc1=S,i,i,i,i,i,45*
